Experimental data from ChEMBL document CHEMBL1145556, “Development of potent and selective phosphinic peptide inhibitors of angiotensin-converting enzyme 2” (J Med Chem, 2008).

Target: T1, Carboxypeptidase A1 (Bos taurus, UniProt P00730)
T1 sequence (P00730 whole entry): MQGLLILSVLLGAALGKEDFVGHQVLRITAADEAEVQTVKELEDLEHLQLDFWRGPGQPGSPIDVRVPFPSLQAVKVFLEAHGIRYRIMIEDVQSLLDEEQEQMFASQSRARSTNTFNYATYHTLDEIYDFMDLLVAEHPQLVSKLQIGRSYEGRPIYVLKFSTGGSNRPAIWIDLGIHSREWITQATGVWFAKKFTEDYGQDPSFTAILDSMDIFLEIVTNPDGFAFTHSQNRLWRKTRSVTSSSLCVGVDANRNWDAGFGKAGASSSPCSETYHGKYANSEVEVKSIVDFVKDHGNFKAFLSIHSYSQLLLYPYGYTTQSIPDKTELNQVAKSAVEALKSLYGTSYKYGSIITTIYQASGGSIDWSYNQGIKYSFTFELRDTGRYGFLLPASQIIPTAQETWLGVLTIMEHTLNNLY
Assay: Inhibition of bovine carboxypeptidase A
How it was run: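 Bovine pancreatic carboxypeptidase A (0.5 nM) mixed with inhibitor in 50 mM Tris-HCl, 1 M NaCl, pH 7.5. Reaction started by adding furylacryloyl-Phe-Phe (50 µM).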

Compound | Ki
CC(=O)N[C@@H](CC(C)C)C(=O)N1CCC[C@@H]1P(=O)(O)CC(Cc1cc(-c2ccccc2)no1)C(=O)O (stereo partly specified) | 35 nM
CC(=O)N[C@@H](Cc1c[nH]cn1)C(=O)N[C@H](CC(C)C)P(=O)(O)C[C@@H](Cc1ccccc1)C(=O)O | 175 nM
CC(=O)N[C@@H](CC(C)C)C(=O)N[C@H](Cc1ccccc1)P(=O)(O)C[C@@H](Cc1ccccc1)C(=O)O | 0.3 nM
CC(=O)N[C@@H](Cc1c[nH]cn1)C(=O)N[C@H](CC(C)C)P(=O)(O)CC(Cc1cc(-c2ccccc2)no1)C(=O)O (stereo partly specified) | > 10000 nM
CC(=O)N[C@@H](Cc1c[nH]cn1)C(=O)N1CCC[C@@H]1P(=O)(O)CC(Cc1cc(-c2ccccc2)no1)C(=O)O (stereo partly specified) | 1050 nM

Next, values leading:

Ki | Compound
0.5 nM | CC(=O)N[C@@H](CC(C)C)C(=O)N1CCC[C@@H]1P(=O)(O)C[C@@H](Cc1ccccc1)C(=O)O (stereo in doubt)
60 nM | CC(=O)N[C@@H](Cc1c[nH]cn1)C(=O)N1CCC[C@@H]1P(=O)(O)C[C@@H](Cc1ccccc1)C(=O)O (stereo in doubt)

Target: not listed separately
Assay: Inhibition of ACE
How it was run: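 Somatic ACE (0.5 nM) with Mca-Ala-Ser-Asp-Lys-Dpa-OH substrate (15 µM). Otherwise as for ACE2: 45 min enzyme–inhibitor preincubation, 25 °C, 50 mM Hepes pH 6.8, 1 M NaCl, 10 µM ZnCl2. Continuous fluorescence read-out (ex 320, em 405 nm) of initial rates. Triplicates at five concentrations spanning 20–80% inhibition; Ki by the Horovitz–Levitzki method.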

Compound | Ki
CC(=O)N[C@@H](CC(C)C)C(=O)N1CCC[C@@H]1P(=O)(O)CC(Cc1cc(-c2ccccc2)no1)C(=O)O (stereo partly specified) | > 10000 nM
CC(=O)N[C@@H](Cc1c[nH]cn1)C(=O)N1CCC[C@@H]1P(=O)(O)CC(Cc1cc(-c2ccccc2)no1)C(=O)O (stereo partly specified) | > 10000 nM

Now from value to compound:

Ki | Compound
> 10000 nM | CC(=O)N[C@@H](CC(C)C)C(=O)N1CCC[C@@H]1P(=O)(O)C[C@@H](Cc1ccccc1)C(=O)O (stereo in doubt)
> 10000 nM | CC(=O)N[C@@H](Cc1c[nH]cn1)C(=O)N1CCC[C@@H]1P(=O)(O)C[C@@H](Cc1ccccc1)C(=O)O (stereo in doubt)

Target: Angiotensin-converting enzyme 2 (Homo sapiens, UniProt Q9BYF1)
Assay: Inhibition of ACE2
How it was run: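 Recombinant ACE2 (0.3 nM final) preincubated with inhibitor for 45 min, then Mca-APK(Dnp) substrate (35 µM final) added. Run at 25 °C in 50 mM Hepes pH 6.8, 1 M NaCl, 10 µM ZnCl2. Fluorescence rise followed continuously (ex 320, em 405 nm) at under 10% substrate use. Triplicates at five inhibitor concentrations giving 20–80% inhibition; Ki by the Horovitz–Levitzki method.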

Sequence of Angiotensin-converting enzyme 2 (Q9BYF1 whole entry): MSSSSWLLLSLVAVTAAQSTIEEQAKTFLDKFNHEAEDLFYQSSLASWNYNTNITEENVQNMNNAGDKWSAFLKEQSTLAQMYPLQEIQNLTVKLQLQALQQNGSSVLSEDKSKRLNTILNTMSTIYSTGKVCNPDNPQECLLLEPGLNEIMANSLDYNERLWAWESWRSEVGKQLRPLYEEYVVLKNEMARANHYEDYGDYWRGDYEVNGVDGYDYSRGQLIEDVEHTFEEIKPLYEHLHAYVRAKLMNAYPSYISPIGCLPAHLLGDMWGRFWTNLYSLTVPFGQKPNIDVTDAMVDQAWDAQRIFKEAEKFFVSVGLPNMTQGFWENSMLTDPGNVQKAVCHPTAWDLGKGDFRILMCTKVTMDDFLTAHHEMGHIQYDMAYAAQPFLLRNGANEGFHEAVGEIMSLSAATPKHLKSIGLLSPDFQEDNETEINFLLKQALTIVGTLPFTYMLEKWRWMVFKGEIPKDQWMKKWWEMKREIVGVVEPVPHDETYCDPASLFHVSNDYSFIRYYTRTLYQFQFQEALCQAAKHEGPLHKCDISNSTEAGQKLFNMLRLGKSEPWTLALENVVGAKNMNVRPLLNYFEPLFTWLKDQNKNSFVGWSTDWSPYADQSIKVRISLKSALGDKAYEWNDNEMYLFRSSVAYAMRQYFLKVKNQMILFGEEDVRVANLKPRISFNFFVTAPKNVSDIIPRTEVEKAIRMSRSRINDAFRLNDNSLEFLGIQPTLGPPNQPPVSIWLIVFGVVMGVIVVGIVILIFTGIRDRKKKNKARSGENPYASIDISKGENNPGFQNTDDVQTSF

Compound | Ki
CC(=O)N[C@@H](CC(C)C)C(=O)N1CCC[C@@H]1P(=O)(O)CC(Cc1cc(-c2ccccc2)no1)C(=O)O (stereo partly specified) | 1.25 nM
O=C(O)[C@H](Cc1ccccc1)CP(=O)(O)[C@H]1CCCN1 | > 10000 nM
CC(=O)N[C@@H](Cc1c[nH]cn1)C(=O)N[C@H](CC(C)C)P(=O)(O)C[C@@H](Cc1ccccc1)C(=O)O | 800 nM
N[C@H](Cc1ccccc1)P(=O)(O)C[C@@H](Cc1ccccc1)C(=O)O | > 10000 nM
O=C(O)[C@H](Cc1ccccc1)CP(=O)(O)[C@H]1CCCN1C(=O)OCc1ccccc1 | 300 nM
C[C@@H](NC(=O)OCc1ccccc1)P(=O)(O)C[C@@H](Cc1ccccc1)C(=O)O | > 10000 nM
CC(=O)N[C@@H](CC(C)C)C(=O)N[C@H](Cc1ccccc1)P(=O)(O)C[C@@H](Cc1ccccc1)C(=O)O | 920 nM
C[C@@H](N)P(=O)(O)C[C@@H](Cc1ccccc1)C(=O)O | > 10000 nM
O=C(N[C@H](Cc1ccccc1)P(=O)(O)C[C@@H](Cc1ccccc1)C(=O)O)OCc1ccccc1 | > 10000 nM
CC(C)C[C@@H](NC(=O)OCc1ccccc1)P(=O)(O)C[C@@H](Cc1ccccc1)C(=O)O | 8000 nM
CC(C)C[C@H](CP(=O)(O)[C@H]1CCCN1C(=O)OCc1ccccc1)C(=O)O | 300 nM
CC(=O)N[C@@H](Cc1c[nH]cn1)C(=O)N[C@H](CC(C)C)P(=O)(O)CC(Cc1cc(-c2ccccc2)no1)C(=O)O (stereo partly specified) | 220 nM
CC(=O)N[C@@H](Cc1c[nH]cn1)C(=O)N1CCC[C@@H]1P(=O)(O)CC(Cc1cc(-c2ccccc2)no1)C(=O)O (stereo partly specified) | 0.4 nM
CC(C)C[C@@H](N)P(=O)(O)C[C@@H](Cc1ccccc1)C(=O)O | > 10000 nM
C[C@H](CP(=O)(O)[C@H]1CCCN1C(=O)OCc1ccccc1)C(=O)O | 3000 nM
CC(=O)N[C@@H](Cc1ccc(O)cc1)C(=O)N1CCC[C@@H]1P(=O)(O)C[C@@H](Cc1ccccc1)C(=O)O | 5.2 nM

The next lines start with the values.

Ki | Compound
7.5 nM | CC(=O)N[C@@H](C)C(=O)N1CCC[C@@H]1P(=O)(O)C[C@@H](Cc1ccccc1)C(=O)O
0.35 nM | CC(=O)N[C@@H](CC(C)C)C(=O)N1CCC[C@@H]1P(=O)(O)C[C@@H](Cc1ccccc1)C(=O)O (stereo in doubt; 28)
6.6 nM | CC(=O)N[C@H](C(=O)N1CCC[C@@H]1P(=O)(O)C[C@@H](Cc1ccccc1)C(=O)O)C(C)C
0.13 nM | CC(=O)N[C@@H](CC(C)C)C(=O)N1CCC[C@@H]1P(=O)(O)C[C@@H](Cc1ccccc1)C(=O)O (stereo in doubt)
5.2 nM | CC(=O)N[C@@H](Cc1ccccc1)C(=O)N1CCC[C@@H]1P(=O)(O)C[C@@H](Cc1ccccc1)C(=O)O
6.5 nM | CC(=O)N[C@@H](CCCCN)C(=O)N1CCC[C@@H]1P(=O)(O)C[C@@H](Cc1ccccc1)C(=O)O
7 nM | CC(=O)N[C@@H](CCC(=O)O)C(=O)N1CCC[C@@H]1P(=O)(O)C[C@@H](Cc1ccccc1)C(=O)O
0.7 nM | CC(=O)N[C@@H](Cc1c[nH]cn1)C(=O)N1CCC[C@@H]1P(=O)(O)C[C@@H](Cc1ccccc1)C(=O)O (stereo in doubt)
2.1 nM | CC(=O)N[C@@H](Cc1c[nH]cn1)C(=O)N1CCC[C@@H]1P(=O)(O)C[C@@H](Cc1ccccc1)C(=O)O (stereo in doubt; 34)
